# Published values collected from several papers.
# Protocols differ between the studies behind these lines.
# Target: Mitogen-activated protein kinase kinase kinase 15 (MAP3K15, Homo sapiens, UniProt Q6ZN16)
# Residues used in one study (Q6ZN16 1-1313): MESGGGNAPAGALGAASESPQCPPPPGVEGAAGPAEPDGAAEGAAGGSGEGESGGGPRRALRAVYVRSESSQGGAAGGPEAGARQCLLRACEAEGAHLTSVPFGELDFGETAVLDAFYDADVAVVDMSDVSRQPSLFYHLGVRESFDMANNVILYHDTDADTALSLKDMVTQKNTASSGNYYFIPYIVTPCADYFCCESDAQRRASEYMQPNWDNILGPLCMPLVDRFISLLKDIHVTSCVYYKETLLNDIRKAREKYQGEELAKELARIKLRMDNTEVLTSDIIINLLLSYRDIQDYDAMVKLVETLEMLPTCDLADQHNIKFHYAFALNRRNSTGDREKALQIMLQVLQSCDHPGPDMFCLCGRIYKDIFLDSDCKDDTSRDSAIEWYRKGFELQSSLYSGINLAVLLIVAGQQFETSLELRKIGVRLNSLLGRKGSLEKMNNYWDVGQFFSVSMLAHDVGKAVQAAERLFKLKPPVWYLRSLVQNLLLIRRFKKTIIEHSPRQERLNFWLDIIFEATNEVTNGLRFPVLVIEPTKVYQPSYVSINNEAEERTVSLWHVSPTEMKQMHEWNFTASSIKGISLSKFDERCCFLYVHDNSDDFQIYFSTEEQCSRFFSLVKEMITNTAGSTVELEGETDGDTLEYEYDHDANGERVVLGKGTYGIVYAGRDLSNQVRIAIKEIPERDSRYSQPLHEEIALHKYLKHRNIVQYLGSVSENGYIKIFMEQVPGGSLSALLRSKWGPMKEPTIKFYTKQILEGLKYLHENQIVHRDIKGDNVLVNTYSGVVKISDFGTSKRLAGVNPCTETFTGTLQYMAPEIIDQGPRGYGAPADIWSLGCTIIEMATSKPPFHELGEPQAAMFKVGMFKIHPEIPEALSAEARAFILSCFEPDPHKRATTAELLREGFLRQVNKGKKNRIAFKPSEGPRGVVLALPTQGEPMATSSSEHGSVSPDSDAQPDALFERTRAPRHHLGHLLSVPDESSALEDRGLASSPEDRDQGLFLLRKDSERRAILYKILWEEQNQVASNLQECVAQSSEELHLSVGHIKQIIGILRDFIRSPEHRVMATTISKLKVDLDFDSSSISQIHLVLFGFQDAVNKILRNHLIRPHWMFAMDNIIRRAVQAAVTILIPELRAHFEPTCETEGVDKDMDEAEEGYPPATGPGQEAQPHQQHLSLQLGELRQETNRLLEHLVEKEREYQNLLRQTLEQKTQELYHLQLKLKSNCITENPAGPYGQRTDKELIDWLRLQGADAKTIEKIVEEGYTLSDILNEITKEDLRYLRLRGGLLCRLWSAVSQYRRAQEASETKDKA
SMILES,test,conditions,remaining binding
CC1=C(C#N)C(c2ccc3c(c2)c(NC(=O)c2ccccc2C)nn3C)C(C#N)=C(C)N1,"cell-free assay, competition with immobilised ligand",1 µM,96%
CN(CCCC(F)(F)F)c1nccc(-c2cnn3ncccc23)n1,binding,1 µM,100%
Cc1cnc(Nc2ccc(C(=O)N3CCC(N4CCCC4)CC3)cc2)nc1-c1cc2ccccc2s1,"binding, competition with immobilised ligand",1 µM,38%
O=C(Nc1c[nH]nc1C(=O)NC1CCNCC1)c1cc(F)cc(F)c1,"binding, competition with immobilised ligand",1 µM,100%
CCCCN(CCCC)C(=O)CN1C[C@@H](c2cc(OC)c3c(c2)OCO3)[C@H](C(=O)O)[C@H]1CC(C)(C)CCC,"cell-free assay, competition with immobilised ligand",1 µM,99%
C=CC(=O)N1CCC(C(=O)NCC(=O)N2CCN(c3nc(-c4cnc(N)nc4C(F)F)nc(N4CCOCC4)n3)CC2)CC1,"binding, competition with immobilised ligand",1 µM,100%
COc1ccc2c(c1)O[C@@H](c1ccc(OC)c(OC)c1)C[C@H]2NC(=O)C1(c2ccc3c(c2)OC(F)(F)O3)CC1,"cell-free assay, competition with immobilised ligand",1 µM,88%
COc1cnc(Nc2cccc(S(N)(=O)=O)c2)nc1N1CCN(c2ccccc2)CC1,"binding, competition with immobilised ligand",1 µM,78%
Cc1nccc(COC(=O)N2C[C@@H]3[C@@H](CNC(=O)c4ccc5[nH]nnc5c4)[C@@H]3C2)n1,"cell-free assay, competition with immobilised ligand",1 µM,95%
C[C@@H](c1ccc(-n2cnc3c(N)ncnc32)cc1)N1CCc2nn(C)c(Cc3ccccc3)c2C1=O,"binding, competition with immobilised ligand",0.1 µM,60%
N[C@@H]1CCN(c2nccc(-c3cnn4ncccc34)n2)C1,binding,1 µM,92%
C[C@@]1(Cc2ccc(C#N)cc2)C(=O)N(c2cc(Cl)cc(Cl)c2)c2ncc(C(=O)NC3(c4nc(C5CCC5)no4)CC3)n21,"cell-free assay, competition with immobilised ligand",1 µM,81%
CC1CCCN1c1nccc(-c2cnn3ncccc23)n1 (centres unmarked),binding,1 µM,100%
O=C(c1ccc(Nc2ncc(Cl)c(-c3ccc(Cl)s3)n2)cc1)N1CCC(N2CCCC2)CC1,"binding, competition with immobilised ligand",1 µM,52%
CN(C)c1nccc(-c2cnn3ncccc23)n1,binding,1 µM,91%
CCN1CCN(Cc2ccc(C(=O)Nc3ccc(C)c(Oc4ccc5c(c4)CC(=O)N5)c3)cc2C(F)(F)F)CC1,"binding, competition with immobilised ligand",1 µM,100%
COc1ccnn2ncc(-c3ccnc(N(C)C)n3)c12,binding,1 µM,100%
O=C(c1ccc(Nc2nccc(-c3cc4ccccc4s3)n2)cc1)N1CCC(N2CCCC2)CC1,"binding, competition with immobilised ligand",1 µM,96%
Cc1cnn2ncc(-c3ccnc(N(C)C)n3)c2c1,binding,1 µM,100%
Nc1cnc(N2CCc3cc(S(=O)(=O)Nc4c(F)cc(Cl)cc4F)cc(N4CCCC4=O)c32)nc1,"cell-free assay, competition with immobilised ligand",1 µM,100%
